ChEMBL document CHEMBL1221302, “Discovery of imidazo[1,2-b]pyridazine derivatives as IKKbeta inhibitors. Part 1: Hit-to-lead study and structure-activity relationship” (Bioorg Med Chem Lett, 2010)

How the values were obtained:
THP-1 = experiment: Antiinflammatory activity in human THP1 cells assessed as inhibition of LPS-induced TNFalpha production after 4 hrs by ELISA; format: functional, cell-based; conditions: THP-1, 4 h
Summary of the method: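 THP-1 cells primed 3–4 days with 100 nM calcitriol in RPMI-1640 containing 10% FBS, then cultured overnight without calcitriol. Resuspended in RPMI-1640 with 25 mM HEPES at 1.5×10^5 cells/mL. Compound and E. coli O111:B4 LPS added together, 4 h at 37 °C in 5% CO2. TNFα measured in the centrifuged supernatant by ELISA.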

[1] = target: T1, Inhibitor of nuclear factor kappa-B kinase subunit alpha (Homo sapiens, UniProt O15111); experiment: Inhibition of recombinant IKKalpha after 15 mins
T1 sequence (O15111 whole entry): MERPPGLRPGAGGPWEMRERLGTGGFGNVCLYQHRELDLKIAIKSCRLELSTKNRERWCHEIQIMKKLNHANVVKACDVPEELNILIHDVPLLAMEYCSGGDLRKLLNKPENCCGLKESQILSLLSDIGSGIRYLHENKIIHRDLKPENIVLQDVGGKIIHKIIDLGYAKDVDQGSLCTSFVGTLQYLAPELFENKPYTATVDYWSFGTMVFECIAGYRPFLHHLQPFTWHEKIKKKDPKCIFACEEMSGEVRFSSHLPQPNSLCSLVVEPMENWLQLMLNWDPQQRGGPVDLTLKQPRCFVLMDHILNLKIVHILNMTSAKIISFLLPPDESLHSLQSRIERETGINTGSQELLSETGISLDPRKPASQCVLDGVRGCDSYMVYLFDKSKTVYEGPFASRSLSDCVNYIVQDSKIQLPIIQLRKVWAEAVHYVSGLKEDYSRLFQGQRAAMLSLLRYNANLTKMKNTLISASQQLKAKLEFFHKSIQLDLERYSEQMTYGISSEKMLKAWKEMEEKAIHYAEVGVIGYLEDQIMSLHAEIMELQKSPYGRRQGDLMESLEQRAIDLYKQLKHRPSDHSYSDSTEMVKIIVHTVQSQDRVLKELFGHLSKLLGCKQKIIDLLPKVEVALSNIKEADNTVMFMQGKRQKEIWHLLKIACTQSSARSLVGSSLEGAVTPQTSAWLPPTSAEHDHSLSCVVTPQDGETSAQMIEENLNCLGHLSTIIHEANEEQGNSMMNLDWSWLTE

[2] = target: Mitogen-activated protein kinase 10 (Homo sapiens, UniProt P53779); experiment: Inhibition of recombinant JNK3 after 15 mins
Summary of the method: (§1)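 Each recombinant kinase was assayed with ATP at its own Km.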

[3] = target: Cyclin-dependent kinase 2 (Homo sapiens, UniProt P24941); experiment: Inhibition of recombinant CDK2 after 15 mins
[4] = target: T2, Inhibitor of nuclear factor kappa-B kinase subunit beta (Homo sapiens, UniProt O14920); experiment: Inhibition of purified His-tagged IKK-beta after 15 mins
T2 sequence (O14920 whole entry): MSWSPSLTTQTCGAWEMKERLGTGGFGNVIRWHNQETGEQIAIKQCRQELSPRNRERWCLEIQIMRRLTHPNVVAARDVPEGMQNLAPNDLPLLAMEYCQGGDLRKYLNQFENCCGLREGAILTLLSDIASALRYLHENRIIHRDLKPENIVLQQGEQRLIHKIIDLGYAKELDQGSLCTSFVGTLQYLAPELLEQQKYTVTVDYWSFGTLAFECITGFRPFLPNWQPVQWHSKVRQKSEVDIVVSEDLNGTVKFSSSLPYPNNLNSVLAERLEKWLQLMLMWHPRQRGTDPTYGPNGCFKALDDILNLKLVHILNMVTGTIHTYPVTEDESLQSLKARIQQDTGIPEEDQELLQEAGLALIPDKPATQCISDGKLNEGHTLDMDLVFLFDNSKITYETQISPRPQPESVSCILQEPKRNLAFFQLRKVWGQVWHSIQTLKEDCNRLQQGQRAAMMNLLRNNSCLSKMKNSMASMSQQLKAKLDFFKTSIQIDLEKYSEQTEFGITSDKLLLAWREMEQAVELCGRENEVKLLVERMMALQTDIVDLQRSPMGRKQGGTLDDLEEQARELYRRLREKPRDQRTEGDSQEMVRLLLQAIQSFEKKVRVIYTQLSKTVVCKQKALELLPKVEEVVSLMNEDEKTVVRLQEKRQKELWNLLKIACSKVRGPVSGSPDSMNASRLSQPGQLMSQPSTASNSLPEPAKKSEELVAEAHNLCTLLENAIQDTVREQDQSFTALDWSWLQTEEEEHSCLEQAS

[5] = target: Mitogen-activated protein kinase 14 (Homo sapiens, UniProt Q16539); experiment: Inhibition of recombinant p38alpha after 15 mins; summary of the method: as §1
[6] = target: Glycogen synthase kinase-3 beta (Homo sapiens, UniProt P49841); experiment: Inhibition of recombinant GSK3-beta after 15 mins; summary of the method: as §1
[7] = Apparent permeability of the compound at pH 7.4 by PAMPA method; format: ADME

Chain of Mitogen-activated protein kinase 14 (Q16539 whole entry): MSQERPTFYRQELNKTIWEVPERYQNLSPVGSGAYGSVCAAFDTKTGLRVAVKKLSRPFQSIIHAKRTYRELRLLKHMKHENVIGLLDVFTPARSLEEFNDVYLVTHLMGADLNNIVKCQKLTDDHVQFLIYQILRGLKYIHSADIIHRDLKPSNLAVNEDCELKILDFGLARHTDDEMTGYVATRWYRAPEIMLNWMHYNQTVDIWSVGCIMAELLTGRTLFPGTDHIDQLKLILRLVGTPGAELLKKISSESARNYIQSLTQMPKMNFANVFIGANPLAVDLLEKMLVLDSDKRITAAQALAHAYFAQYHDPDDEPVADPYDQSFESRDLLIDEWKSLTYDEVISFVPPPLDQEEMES
Chain of Mitogen-activated protein kinase 10 (P53779 whole entry): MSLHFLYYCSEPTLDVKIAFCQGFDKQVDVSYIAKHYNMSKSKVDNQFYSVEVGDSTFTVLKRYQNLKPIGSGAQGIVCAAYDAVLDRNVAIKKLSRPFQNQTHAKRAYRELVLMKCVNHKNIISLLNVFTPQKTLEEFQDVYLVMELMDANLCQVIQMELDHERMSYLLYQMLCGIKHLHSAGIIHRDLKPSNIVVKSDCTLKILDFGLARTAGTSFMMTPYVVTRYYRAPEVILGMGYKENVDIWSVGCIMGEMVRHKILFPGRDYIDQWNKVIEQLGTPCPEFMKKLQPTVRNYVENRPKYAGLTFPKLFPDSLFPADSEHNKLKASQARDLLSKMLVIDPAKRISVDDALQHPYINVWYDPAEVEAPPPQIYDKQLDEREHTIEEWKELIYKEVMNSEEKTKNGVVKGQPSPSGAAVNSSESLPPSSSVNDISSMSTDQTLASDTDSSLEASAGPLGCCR
Chain of Glycogen synthase kinase-3 beta (P49841 whole entry): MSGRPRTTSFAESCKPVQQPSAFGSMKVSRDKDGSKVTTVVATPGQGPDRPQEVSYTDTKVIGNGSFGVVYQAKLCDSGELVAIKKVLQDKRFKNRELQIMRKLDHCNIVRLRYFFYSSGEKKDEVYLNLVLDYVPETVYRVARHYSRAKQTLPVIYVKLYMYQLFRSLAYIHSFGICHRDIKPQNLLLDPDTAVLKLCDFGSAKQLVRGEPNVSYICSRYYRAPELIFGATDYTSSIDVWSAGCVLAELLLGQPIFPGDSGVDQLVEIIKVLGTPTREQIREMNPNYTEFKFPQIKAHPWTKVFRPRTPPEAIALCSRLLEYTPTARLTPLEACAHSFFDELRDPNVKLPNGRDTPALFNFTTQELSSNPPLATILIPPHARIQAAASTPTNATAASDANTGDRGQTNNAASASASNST

Compound | IC50 (THP-1) | IC50 [4] | also measured
CN(C)CCCNC(=O)c1ccc(-c2cnc3ccc(NCc4ccc(Cl)c(Cl)c4)nn23)cc1 | > 30 µM |  | 
CCN1CCC[C@H]1CNC(=O)c1ccc(-c2cnc3ccc(NCC4CC4)nn23)cc1 | 0.49 µM |  | 
O=C(NCCN1CCCC1)c1ccc(-c2cnc3ccc(NCc4ccc(Cl)c(Cl)c4)nn23)cc1 | > 30 µM | 0.59 µM | IC50 [1]: 4.6 µM; IC50 [2]: 90 µM; IC50 [3]: > 100 µM; IC50 [5]: > 100 µM; IC50 [6]: > 100 µM
O=C(NCCN1CCCCC1)c1ccc(-c2cnc3ccc(NCc4ccc(Cl)c(Cl)c4)nn23)cc1 | > 30 µM |  | 
O=C(NCCN1CCOCC1)c1ccc(-c2cnc3ccc(NCc4ccc(Cl)c(Cl)c4)nn23)cc1 |  | > 30 µM | 
NCCCNC(=O)c1ccc(-c2cnc3ccc(NCc4ccc(Cl)c(Cl)c4)nn23)cc1 | 4.7 µM |  | 
CC(C)(N)CNC(=O)c1ccc(-c2cnc3ccc(NCc4ccc(Cl)c(Cl)c4)nn23)cc1 | 6.5 µM |  | 
O=C(NCCNc1ccccc1)c1ccc(-c2cnc3ccc(NCc4ccc(Cl)c(Cl)c4)nn23)cc1 | > 30 µM |  | 
O=C(NC[C@@H]1CCCN1)c1ccc(-c2cnc3ccc(NCc4ccc(Cl)c(Cl)c4)nn23)cc1 | 4 µM | 0.32 µM | IC50 [1]: 2.2 µM; IC50 [2]: > 100 µM; IC50 [3]: 95 µM; IC50 [5]: > 100 µM; IC50 [6]: > 100 µM; Papp [7]: < 2 ×10⁻⁶ cm/s
O=C(NC[C@@H]1CCNC1)c1ccc(-c2cnc3ccc(NCc4ccc(Cl)c(Cl)c4)nn23)cc1 | 17 µM | 10 µM | 
O=C(NCC1CCNCC1)c1ccc(-c2cnc3ccc(NCc4ccc(Cl)c(Cl)c4)nn23)cc1 | > 30 µM |  | 
O=C(NC1CCNC1)c1ccc(-c2cnc3ccc(NCc4ccc(Cl)c(Cl)c4)nn23)cc1 (stereo not given) | 6.5 µM |  | 
O=C(NC1CCNCC1)c1ccc(-c2cnc3ccc(NCc4ccc(Cl)c(Cl)c4)nn23)cc1 | 4.4 µM |  | 
O=C(NCc1ccccn1)c1ccc(-c2cnc3ccc(NCc4ccc(Cl)c(Cl)c4)nn23)cc1 | > 30 µM |  | 
CN(C)CCN(C)C(=O)c1ccc(-c2cnc3ccc(NCc4ccc(Cl)c(Cl)c4)nn23)cc1 | 15 µM |  | 
NC1CN(C(=O)c2ccc(-c3cnc4ccc(NCc5ccc(Cl)c(Cl)c5)nn34)cc2)C1 | > 30 µM |  | 
O=C(c1ccc(-c2cnc3ccc(NCc4ccc(Cl)c(Cl)c4)nn23)cc1)N1CCC(N2CCCC2)CC1 | > 30 µM | 1.4 µM | 
CN1CCN(C(=O)c2ccc(-c3cnc4ccc(NCc5ccc(Cl)c(Cl)c5)nn34)cc2)CC1 | 12 µM |  | 
CCNC(=O)c1ccc(-c2cnc3ccc(NCc4ccc(Cl)c(Cl)c4)nn23)cc1 | 27 µM | 27 µM | 
NC(=O)c1ccc(-c2cnc3ccc(NCc4ccc(Cl)c(Cl)c4)nn23)cc1 | 1.7 µM |  | 
CNc1ccc2ncc(-c3ccc(C(=O)NC[C@@H]4CCCN4)cc3)n2n1 | 29 µM |  | 
CC(C)Nc1ccc2ncc(-c3ccc(C(=O)NC[C@@H]4CCCN4)cc3)n2n1 | 1.7 µM | 0.27 µM | 
O=C(NC[C@@H]1CCCN1)c1ccc(-c2cnc3ccc(NC4CC4)nn23)cc1 | 3.2 µM |  | 

Compound | IC50 (THP-1) | IC50 [4] | also measured
O=C(NC[C@@H]1CCCN1)c1ccc(-c2cnc3ccc(NCC4CC4)nn23)cc1 | 0.69 µM | 0.055 µM | IC50 [1]: 40 µM; IC50 [2]: > 100 µM; IC50 [3]: > 100 µM; IC50 [5]: > 100 µM; IC50 [6]: > 100 µM; Papp [7]: < 2 ×10⁻⁶ cm/s
O=C(NC[C@@H]1CCCN1)c1ccc(-c2cnc3ccc(NCc4ccccc4)nn23)cc1 | 3.7 µM |  | 
O=C(NC[C@@H]1CCCN1)c1ccc(-c2cnc3ccc(NCc4cccc(Cl)c4)nn23)cc1 | 2.7 µM | 0.19 µM | IC50 [1]: > 4 µM; IC50 [2]: 78 µM; IC50 [3]: > 100 µM; IC50 [5]: > 100 µM; IC50 [6]: > 100 µM; Papp [7]: < 2 ×10⁻⁶ cm/s
O=C(NC[C@@H]1CCCN1)c1ccc(-c2cnc3ccc(NCCO)nn23)cc1 | > 30 µM |  | 
O=C(NC[C@@H]1CCCN1)c1ccc(-c2cnc3ccc(NCCCO)nn23)cc1 | > 30 µM |  | 
CC(=O)NCCNc1ccc2ncc(-c3ccc(C(=O)NC[C@@H]4CCCN4)cc3)n2n1 | > 30 µM |  | 
O=C(NC[C@@H]1CCCN1)c1ccc(-c2cnc3ccc(NCCc4cnc[nH]4)nn23)cc1 | > 30 µM | 3 µM | 
O=C(NC[C@@H]1CCCN1)c1ccc(-c2cnc3ccc(NCCCn4ccnc4)nn23)cc1 | > 30 µM | 0.38 µM | 
O=C(NC[C@@H]1CCCN1)c1ccc(-c2cnc3ccc(N[C@H]4CC[C@H](O)CC4)nn23)cc1 | > 30 µM |  | 
CN(C)c1ccc2ncc(-c3ccc(C(=O)NC[C@@H]4CCCN4)cc3)n2n1 | 20 µM |  | 
O=C(NC[C@@H]1CCCN1)c1ccc(-c2cnc3ccc(N4CCOCC4)nn23)cc1 |  | > 30 µM | 
O=C(NC[C@@H]1CCCN1)c1ccc(-c2cnc3ccc(N4CCC(O)CC4)nn23)cc1 |  | > 30 µM | 
CCN(CC)CCNC(=O)c1ccc(-c2cnc3ccc(NCC4CC4)nn23)cc1 | 1.2 µM |  | 
CN(C)CCN(C)C(=O)c1ccc(-c2cnc3ccc(NCC4CC4)nn23)cc1 | 2.4 µM |  | 
CC(N)CNC(=O)c1ccc(-c2cnc3ccc(NCC4CC4)nn23)cc1 (stereo not given) | 1.5 µM | 0.31 µM | 
CC(CN(C)C)NC(=O)c1ccc(-c2cnc3ccc(NCC4CC4)nn23)cc1 (stereo not given) | 2.1 µM |  | 
O=C(c1ccc(-c2cnc3ccc(NCC4CC4)nn23)cc1)N1CCC[C@H]1CN1CCCC1 |  | 5.1 µM | 
O=C(c1ccc(-c2cnc3ccc(NCC4CC4)nn23)cc1)N1CCC[C@@H]1CN1CCCC1 | 2.1 µM | 0.16 µM | 
O=C(NC[C@H]1CCCN1)c1ccc(-c2cnc3ccc(NCC4CC4)nn23)cc1 | 1.6 µM | 0.1 µM | 
O=C(NC[C@@H]1CCCCN1)c1ccc(-c2cnc3ccc(NCC4CC4)nn23)cc1 | 1.5 µM |  | 
CN1CCC[C@H]1CNC(=O)c1ccc(-c2cnc3ccc(NCC4CC4)nn23)cc1 | 1.3 µM | 0.11 µM | 
NCCNC(=O)c1ccc(-c2cnc3ccc(NCc4ccc(Cl)c(Cl)c4)nn23)cc1 | 2.4 µM |  | 
CN(C)CCNC(=O)c1ccc(-c2cnc3ccc(NCc4ccc(Cl)c(Cl)c4)nn23)cc1 | > 30 µM |  | IC50 [3]: > 100 µM; IC50 [6]: > 100 µM
